Screening results: PubChem BioAssay, Johns Hopkins Ion Channel Center
Rows were chosen to be rich in hits. Some 3.5% of all compounds tested hit in one or more screens of this group.
MrgX1 allo act: positive allosteric modulators of MrgX1, primary screen, HEK293 cells, Fluo-4 calcium flux | B-score at 10 µM | FDSS; active compounds read high | Mas-related G-protein coupled receptor member X1 (Homo sapiens), Q96LB2 | actives 0.63% (n = 310,000) | AID 588675, 2011;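 active = plate-corrected calcium response at least 3 library SD above typical, normal starting fluorescence, not activating the receptor alone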;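 also: compound read alongside a low EC10 to EC30 dose of BAM8-22 agonist; peak minus trough fluorescence over baseline measured at the second addition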
Target sequence (Q96LB2 whole entry, looked up): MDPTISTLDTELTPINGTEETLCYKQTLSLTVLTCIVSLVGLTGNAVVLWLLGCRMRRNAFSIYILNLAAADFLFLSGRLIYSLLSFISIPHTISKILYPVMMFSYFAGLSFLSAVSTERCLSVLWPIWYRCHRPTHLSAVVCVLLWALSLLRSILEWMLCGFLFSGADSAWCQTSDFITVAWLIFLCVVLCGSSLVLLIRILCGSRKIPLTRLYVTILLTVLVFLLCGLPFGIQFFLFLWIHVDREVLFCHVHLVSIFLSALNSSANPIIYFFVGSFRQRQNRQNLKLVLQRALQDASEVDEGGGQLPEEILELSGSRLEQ
RGS4 act: RGS4 potentiators or activators, primary screen, cell-based, HEK293 M3R inducible RGS4, calcium flux | B-score at 10 µM | AID 463111, 2010 | carbachol calcium flux Fluo4; active compounds read low | actives 0.92% (n = 310,000);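 active = B-score of the integrated calcium signal more than 4 SD below the library mean, with starting fluorescence not abnormally high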;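 also: negative B-score means reduced calcium response which marks RGS4 activation or potentiation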
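System: HEK293 FlpIn-TREx cells, stable M3R, doxycycline-inducible RGS4. Timing: overnight RGS4 induction, 30 min dye load 37 °C, 20 min compound RT. Also added: carbachol, ECmax concentration. Measured by: Fluo4 fluorescence kinetic imaging of calcium. Evaluation: integrated calcium ratio converted to B score.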
RGS4 inh: RGS4 inhibitors, primary screen, cell-based, HEK293 M3R inducible RGS4, calcium flux; Regulator of G-protein signaling 4 (Homo sapiens), P49798; Fluo-4 calcium flux; active compounds read high; triggered by carbachol at its EC20; B-score at 10 µM; actives 0.45% (n = 310,000);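 active = B-score, a plate-corrected calcium signal, over three deviations above library mean, with baseline fluorescence within five deviations of library mean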;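 also: RGS4 expression induced by doxycycline in cells with stable M3 receptor; B-score is computed from the integrated fluorescence ratio over baseline after carbachol; higher B-score means a larger calcium signal and so more RGS4 inhibition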
Target sequence (P49798 whole entry, looked up): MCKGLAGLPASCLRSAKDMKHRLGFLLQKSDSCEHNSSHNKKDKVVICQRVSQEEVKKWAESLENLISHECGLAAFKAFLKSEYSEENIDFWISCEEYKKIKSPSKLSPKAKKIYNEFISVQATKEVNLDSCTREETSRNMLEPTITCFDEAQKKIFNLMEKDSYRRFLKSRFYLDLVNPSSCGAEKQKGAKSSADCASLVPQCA
MrgX1 agonist: agonists of human MrgX1 receptor, primary screen, HEK293 cells, Fluo-4 calcium flux | B-score at 10 µM | Fluo-4 calcium fluorescence, agonist mode; active compounds read high | actives 0.44% (n = 310,000);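 active = calcium response B-score plate-corrected fluorescence ratio at least 3 library SD, with starting fluorescence B-score inside 5 SD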
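Material: MrgX1-expressing HEK293 cells / Dosing: compound as first of three additions / Incubation: overnight seeding, then 1 h dark dye loading / Signal: Fluo-4 NW calcium fluorescence / Evaluation: B-scored fluorescence response ratio / Benchmarks: positive and negative control wells on each plate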
MrgX1 antag: antagonists of human MrgX1 receptor, primary screen, HEK293 cells, Fluo-4 calcium flux; Mas-related G-protein coupled receptor member X1 (Homo sapiens), Q96LB2; BAM8-22 antagonism; active compounds read low; B-score at 10 µM; actives 1.3% (n = 310,000);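 active = calcium-response B-score plate-corrected more than 3 library SD below zero, starting fluorescence within 5 deviations, no agonist response on first addition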;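 also: peak minus trough fluorescence over baseline after final BAM8-22 challenge near maximal dose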
MrgX1 ant reconf: MrgX1 receptor antagonists, duplicate retest, confirmation, HEK293 cells, Fluo-4 calcium flux; BAM8-22 calcium flux; active compounds read low; actives 19% (n = 2,300); shares compounds with MrgX1 antag; remaining BAM8-22 calcium response % of control (active compounds read low), % at 10 µM;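 active = remaining agonist calcium response no higher than 100% minus 3 SD of agonist-only control wells, with starting fluorescence near control levels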;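 also: agonist BAM8-22 given at a near maximal EC90 to ECmax level; peak minus minimum fluorescence divided by baseline after agonist addition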
HEK293 Ca flux: nonspecific calcium signal in parental HEK293, confirmation, counter-screen for MrgX1 antagonist project, parental HEK293 cells, Fluo-4 calcium flux; shares compounds with MrgX1 antag; fluorescence ratio F(max-min)/F0 at 10 µM; actives 2% (n = 4,000); Fluo-4 calcium fluorescence, FDSS; AID 624111, 2012;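 active = duplicate-averaged calcium fluorescence ratio at least three times the standard deviation of buffer wells, a nonspecific response in parental cells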
HEK293 Ca counter: calcium response in parental HEK293 cells, primary screen, counter-screen for MrgX1 allosteric activator project, cell-based, Fluo-4 calcium flux, duplicate; shares compounds with MrgX1 antag; Fluo-4 fluorescence ratio; active compounds read high; fluorescence ratio F(max-min)/F0 at 10 µM; actives 0.4% (n = 4,000);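 active = calcium fluorescence ratio, averaged over duplicates, at least 3 SD of the buffer-well ratio, meaning a nonspecific response in receptor-free cells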;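 also: untransfected parental HEK293 lacking MrgX1 used as counterscreen for MrgX1 allosteric activators; fluorescence change taken during the second addition on a kinetic imager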
HEK293 Ca cntr2: calcium response in parental HEK293 cells, primary screen, counter-screen for MrgX1 agonist project, cell-based, Fluo-4 calcium flux, duplicate, agonist mode; shares compounds with MrgX1 antag; Fluo-4 calcium fluorescence (FDSS); active compounds read high; fluorescence ratio F(max-min)/F0 at 10 µM; actives 8.7% (n = 4,000); AID 624115, 2012;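 active = calcium fluorescence ratio at least three times the spread of buffer wells, meaning a non-specific response in parental cells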
Hits are given with their value; n = inactive; x = not tested or not shown.

SMILES	MrgX1 allo act	RGS4 act	RGS4 inh	MrgX1 agonist	MrgX1 antag	MrgX1 ant reconf	HEK293 Ca flux	HEK293 Ca counter	HEK293 Ca cntr2
NC(=O)c1cc2c3ccccc3ccn2c1-c1ccccc1	n	n	n	n	-5.7	n	n	n	n
CCOc1ccc(NCc2cccn2-c2nnc(N3CCC(C(=O)NCCCN4CC(C)CC(C)C4)CC3)s2)cc1 (configuration not stated)	n	n	n	n	n	x	x	x	x
Cn1c(-c2cccs2)[n+](C)c2ccccc21	n	n	n	n	n	x	x	x	x
CCn1c(=O)c(C(=O)Nn2c(C)nc3ccccc3c2=O)c(O)c2ccccc21	n	n	n	n	n	x	x	x	x
COc1cc(CN(C)C(C)C(=O)Nc2ccc([N+](=O)[O-])cc2Cl)ccc1OC(F)F (configuration not stated)	n	n	n	n	-21.3	n	n	n	n
CCOC(=O)c1c(C)[nH]c2cc(Br)c(O)cc12	n	n	n	n	-7.4	72.5%	n	n	n
CCOC(=O)c1sc(=NC(=O)CCS(=O)(=O)c2ccccc2)n(C)c1C	n	n	n	n	-5.7	n	n	n	n
Cc1ccc(-n2nc3c(c2NC(=O)CC(C)C)CS(=O)(=O)C3)cc1	n	n	n	n	n	x	x	x	x
COC(=O)c1ccc(CSc2nc(C)nc3sc(C)c(C)c23)o1	n	n	n	n	-7.4	n	n	n	n
CC1(C)C2CCC13CS(=O)(=O)N[C@@H]3C2 (some centres not stated)	n	n	n	n	-9.4	n	n	n	n
Cc1ccccc1C(=O)N1CCC(C(=O)Nc2nc3ccc(F)cc3s2)CC1	n	n	n	n	n	x	x	x	x
N#CCSc1nnc(Cc2ccc3c(c2)OCO3)o1	n	n	n	n	-5.38	n	n	n	n
COc1cccc(/C=N/Nc2ncnc(Cl)c2N)c1O	n	n	n	n	n	x	x	x	x
O=C(Cc1cccs1)N1CCCC(c2nc3c(nnn3Cc3ccc(F)cc3)c(=O)[nH]2)C1 (configuration not stated)	n	n	n	n	n	x	x	x	x
O=C(c1ccccc1)c1ccc(CN2C(=O)c3ccccc3C2=O)o1	n	n	n	n	-5.16	n	n	n	n
c1ccc(-c2csc3ncnc(NCc4ccccn4)c23)cc1	n	n	n	n	-5.61	n	n	n	n
COC(=O)c1cccc(NC(=O)CSc2nc3cccnc3n2C)c1	n	x	x	n	-4.8	74%	n	n	n
O=C(NCCCn1ccnc1)c1cccc(S(=O)(=O)Nc2ccc(Br)cc2)c1	n	n	n	n	-4.5	n	n	n	n
O=C1C2CC=C(Cl)CC2C(=O)N1CCN1CCOCC1 (configuration not stated)	n	n	n	n	n	x	x	x	x
